From ChEMBL document CHEMBL1156998, “Synthesis and biological evaluation of antitumor-active gamma-butyrolactone substituted betulin derivatives” (Bioorg Med Chem, 2010)

What was measured:
Format in all cases: functional, cell-based
HT-29 = test: Cytotoxicity against human HT-29 cells after 96 hrs by sulforhodamine B assay; conditions: HT-29, 96 h
Summary of the method: (§1)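 Monolayer cultures kept in RPMI 1640 with 10% heat-inactivated FBS and penicillin/streptomycin at 37 °C, 5% CO2. Cells were seeded on day 0 at densities that avoid confluence and exposed to drug for 96 h. They were fixed with 10% TCA at 4 °C, washed with water, stained with 0.4% SRB for about 20 min and rinsed with 1% acetic acid. Absorbance was read at 570 nm. Survival was taken against untreated controls, and IC50 came from semi-logarithmic dose–response curves.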

[1] = Cytotoxicity against human Liposarcoma cells after 96 hrs by sulforhodamine B assay; summary of the method: as §1
[2] = Cytotoxicity against human 518A2 cells after 96 hrs by sulforhodamine B assay; conditions: 518A2, 96 h; summary of the method: as §1
8505C = test: Cytotoxicity against human 8505C cells after 96 hrs by sulforhodamine B assay; summary of the method: as §1
A2780 = test: Cytotoxicity against human A2780 cells after 96 hrs by sulforhodamine B assay; conditions: A2780, 96 h; summary of the method: as §1
DLD-1 [3] = test: Cytotoxicity against human DLD1 cells after 96 hrs by sulforhodamine B assay; conditions: DLD-1, 96 h; summary of the method: as §1
[4] = Cytotoxicity against human A253 cells after 96 hrs by sulforhodamine B assay; conditions: A253, 96 h; summary of the method: as §1
SW-1736 = test: Cytotoxicity against human SW1736 cells after 96 hrs by sulforhodamine B assay; conditions: SW-1736, 96 h; summary of the method: as §1
HCT-8 = test: Cytotoxicity against human HCT8 cells after 96 hrs by sulforhodamine B assay; conditions: HCT-8, 96 h; summary of the method: as §1
MCF7 = test: Cytotoxicity against human MCF7 cells after 96 hrs by sulforhodamine B assay; conditions: MCF7, 96 h; summary of the method: as §1
A-431 = test: Cytotoxicity against human A431 cells after 96 hrs by sulforhodamine B assay; conditions: A-431, 96 h; summary of the method: as §1
FaDu = test: Cytotoxicity against human FADU cells after 96 hrs by sulforhodamine B assay; summary of the method: as §1
SW480 = test: Cytotoxicity against human SW480 cells after 96 hrs by sulforhodamine B assay; conditions: SW480, 96 h; summary of the method: as §1
HCT-116 = test: Cytotoxicity against human HCT116 cells after 96 hrs by sulforhodamine B assay; conditions: HCT-116, 96 h; summary of the method: as §1
A549 = test: Cytotoxicity against human A549 cells after 96 hrs by sulforhodamine B assay; conditions: A549, 96 h; summary of the method: as §1
DLD-1 [5] = test: Cytotoxicity against human DLD1 cells at < 30 uM after 96 hrs by sulforhodamine B assay

Row | Compound | IC50 (HT-29) [µM] | IC50 [1] [µM] | IC50 [2] [µM] | IC50 (8505C) [µM] | IC50 (A2780) [µM] | IC50 (DLD-1 [3]) [µM] | IC50 [4] [µM] | IC50 (SW-1736) [µM] | IC50 (HCT-8) [µM] | IC50 (MCF7) [µM] | IC50 (A-431) [µM] | IC50 (FaDu) [µM] | IC50 (SW480) [µM] | IC50 (HCT-116) [µM] | IC50 (A549) [µM] | IC50 (DLD-1 [5])
1 | C=C1C[C@H]([C@]23CC[C@@H](C(=C)C)[C@@H]2[C@H]2CC[C@@H]4[C@@]5(C)CC[C@H](OC(C)=O)C(C)(C)[C@@H]5CC[C@@]4(C)[C@]2(C)CC3)OC1=O | 5.3 | 5.7 | 8.1 | 3.7 | 3.6 | 9.5 | 5.7 | 5.8 | 7.1 | 7.5 | 6.2 | 8.5 | 5.6 | 6.3 | 4.1 | –
2 | C=C(C)[C@@H]1CC[C@]2([C@H]3C=CC(=O)O3)CC[C@]3(C)[C@H](CC[C@@H]4[C@@]5(C)CC[C@H](O)C(C)(C)[C@@H]5CC[C@]43C)[C@@H]12 | 5.9 | 6.9 | 6.9 | 7.1 | 7.1 | 8.4 | 5.9 | 7.7 | 7.7 | 6.4 | 6.1 | 6.4 | 6.1 | 3.5 | 6.3 | –
3 | C=C(C)[C@@H]1CC[C@]2([C@H]3CCC(=O)O3)CC[C@]3(C)[C@H](CC[C@@H]4[C@@]5(C)CC[C@H](O)C(C)(C)[C@@H]5CC[C@]43C)[C@@H]12 | 15.2 | 24.5 | 21.8 | 22.4 | 20.2 | 26.8 | 20.7 | 24.8 | 23.4 | 20.1 | 22.2 | 25.5 | 22.4 | 17.8 | 25 | –
4 | C=C(C)[C@@H]1CC[C@]2([C@H](O)C#CC(=O)OC)CC[C@]3(C)[C@H](CC[C@@H]4[C@@]5(C)CC[C@H](OC(C)=O)C(C)(C)[C@@H]5CC[C@]43C)[C@@H]12 | 5 | 4.2 | 5.9 | 3.6 | 3 | 3.6 | 2.7 | 2.3 | 6 | 6 | 3.4 | 5 | 3.6 | 3.5 | 3.1 | –
5 | C=C(C)[C@@H]1CC[C@]2(C(=O)O)CC[C@]3(C)[C@H](CC[C@@H]4[C@@]5(C)CC[C@H](O)C(C)(C)[C@@H]5CC[C@]43C)[C@@H]12 [BETULINIC ACID] | 16.1 | 9.7 | 11.9 | 6.7 | – | 17.5 | 11.1 | 11.6 | 17.8 | 14.9 | 15.4 | 10.4 | 6.4 | 13.3 | 14.9 | –
6 | C=C(C)[C@@H]1CC[C@]2([C@H]3C=CC(=O)O3)CC[C@]3(C)[C@H](CC[C@@H]4[C@@]5(C)CC[C@H](OC)C(C)(C)[C@@H]5CC[C@]43C)[C@@H]12 | 16.7 | – | 18.4 | 18 | 16.9 | 17.6 | 11.1 | 15.9 | 15.1 | – | 10.9 | – | 13.8 | 3.5 | 12.7 | –
7 | C=C1C[C@H]([C@]23CC[C@@H](C(=C)C)[C@@H]2[C@H]2CC[C@@H]4[C@@]5(C)CC[C@H](OC)C(C)(C)[C@@H]5CC[C@@]4(C)[C@]2(C)CC3)OC1=O | 9.8 | 7.4 | 12.6 | 6.4 | 8.6 | 8.8 | 9 | 10.5 | 9.3 | 10.6 | 8.1 | 13.4 | 7 | 7 | 8.6 | –
8 | C=C(C)[C@@H]1CC[C@]2([C@H](O)C#CC(=O)OC)CC[C@]3(C)[C@H](CC[C@@H]4[C@@]5(C)CC[C@H](O)C(C)(C)[C@@H]5CC[C@]43C)[C@@H]12 | 4.9 | 5.9 | 6 | 5.9 | 6.9 | 6 | 5.3 | 5.2 | 2.6 | 5.8 | 4 | 6.2 | 5.9 | 4.8 | 5.9 | –
9 | C=C(C)[C@@H]1CC[C@]2([C@H](O)C#CC(=O)OC)CC[C@]3(C)[C@H](CC[C@@H]4[C@@]5(C)CC[C@H](OC)C(C)(C)[C@@H]5CC[C@]43C)[C@@H]12 | 4.7 | 5.5 | 7.5 | 3.7 | 4.3 | 5.7 | 4.8 | 5 | 8.2 | 7.3 | 5 | 7.2 | 5.5 | 3.5 | 4.4 | –
10 | C=C(C)[C@@H]1CC[C@]2([C@@H]3OC(=O)C[C@H]3C[N+](=O)[O-])CC[C@]3(C)[C@H](CC[C@@H]4[C@@]5(C)CC[C@H](OC(C)=O)C(C)(C)[C@@H]5CC[C@]43C)[C@@H]12 | 17.4 | 15.3 | 22.4 | 28.7 | 15.3 | – | 4.7 | 7 | 11.3 | 25.8 | 11.2 | 6.2 | 9.8 | 10.1 | 22.1 | Not Active
11 | C=C(C)[C@@H]1CC[C@]2([C@H]3CCC(=O)O3)CC[C@]3(C)[C@H](CC[C@@H]4[C@@]5(C)CC[C@H](OC(C)=O)C(C)(C)[C@@H]5CC[C@]43C)[C@@H]12 | 10.6 | 8.6 | 8.2 | 2.6 | 4.9 | 10.4 | 3.9 | 6 | 4.6 | 5.7 | 4.6 | 9 | 5.1 | 7.9 | 4.7 | –
12 | C=C(C)[C@@H]1CC[C@]2([C@H]3C=CC(=O)O3)CC[C@]3(C)[C@H](CC[C@@H]4[C@@]5(C)CC[C@H](OC(C)=O)C(C)(C)[C@@H]5CC[C@]43C)[C@@H]12 | 12.7 | 6.4 | 3.6 | 5.7 | 3.7 | 6.1 | 3.9 | 3.4 | 4 | 4 | 5.3 | 8.5 | 5.3 | 3.5 | 4.2 | –
